Calls of active or inactive are those of the source. The calls are words filed in the database; no cut-off is given here.
What was measured:
[1] = target: T1, Prostaglandin D2 receptor 2 (Homo sapiens, UniProt Q9Y5Y4); test: Antagonist activity at human recombinant CRTh2 expressed in CHO-K1 cells by cAMP TR FRET assay; format: functional, cell-based
T1 sequence (Q9Y5Y4 whole entry): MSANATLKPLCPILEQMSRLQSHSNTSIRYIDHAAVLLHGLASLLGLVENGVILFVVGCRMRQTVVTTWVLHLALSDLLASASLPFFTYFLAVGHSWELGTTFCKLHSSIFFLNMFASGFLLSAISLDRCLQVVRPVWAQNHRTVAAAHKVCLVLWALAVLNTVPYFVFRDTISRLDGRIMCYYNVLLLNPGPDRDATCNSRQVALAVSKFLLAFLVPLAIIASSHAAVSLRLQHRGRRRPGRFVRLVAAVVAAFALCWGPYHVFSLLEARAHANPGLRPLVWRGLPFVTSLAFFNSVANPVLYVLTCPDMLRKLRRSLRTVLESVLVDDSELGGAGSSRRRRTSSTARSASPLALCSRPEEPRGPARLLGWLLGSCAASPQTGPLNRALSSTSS

[2] = Clearance in rat at 2 mg/kg, iv and 10 mg/kg, po; format: ADME, organism-based; settings: in vivo
[3] = Oral bioavailability in rat at 10 mg/kg; format: ADME, organism-based; settings: in vivo
Mus musculus [4] = test: Antiallergic inflammatory activity in oxazolone induced contact hypersensitivity mouse model assessed as reduction ear swelling at 3 mg/kg, po prior to oxazolone and 7 hrs post challenge measured after 24 hrs; format: functional
How it was run: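 Mice sensitized on the shaved abdomen with 2% oxazolone in ethanol one week before challenge. Dosed orally 1 h before the left ear was challenged with 10 μL of 2% oxazolone (ethanol on the right ear as control), then redosed 7 h after challenge. Ear thickness measured by micrometer; swelling taken as 24 h post-challenge minus pre-challenge thickness. Unpaired t test.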

Rattus norvegicus [5] = organism: Rattus norvegicus; test: Clearance in rat; settings: in vivo
Rattus norvegicus [6] = test: Oral bioavailability in rat; settings: in vivo
[7] = Metabolic clearance in dog hepatocytes measured per 10^6 cells; format: ADME, cell-based, Canis lupus familiaris, Hepatocyte; settings: read-out: CLH
[8] = Cmax in monkey at 10 mg/kg, po; format: ADME, organism-based, Macaca mulatta; design: dose 10 mg/kg, route oral; settings: rhesus monkey, in vivo
How it was run: (§1)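 Single intravenous dose of 2 mg/kg and single oral dose of 10 mg/kg, given separately, in rat, dog and monkey. Clearance and half-life taken from the iv arm; Cmax from the oral arm.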

[9] = Volume of distribution at steady state in monkey at 2 mg/kg, iv; format: ADME, organism-based, Macaca mulatta; design: dose 2 mg/kg, route intravenous; settings: rhesus monkey, in vivo, read-out: Vdss
Hepatocyte [10] = test: In vitro intrinsic biliary clearance in sandwich cultured human hepatocytes measured; format: ADME, cell-based, Bile
How it was run: (§2)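 Sandwich-cultured hepatocytes incubated with substrate at 1–50 μM (rat) or 1–10 μM (human), with and without Ca2+. Biliary excretion taken as the difference in cellular accumulation between the two conditions. Intrinsic biliary clearance calculated as amount excreted into bile divided by substrate concentration over time.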

[11] = Metabolic clearance in monkey hepatocytes measured per 10^6 cells; format: ADME, cell-based, Macaca mulatta, Hepatocyte; settings: rhesus monkey, read-out: CLH
[12] = Oral bioavailability in monkey at 10 mg/kg; format: ADME, organism-based, Macaca mulatta; settings: rhesus monkey, in vivo
Rattus norvegicus [13] = test: In vivo intrinsic biliary clearance in rat; format: ADME, organism-based, Bile
[14] = Clearance in monkey at 2 mg/kg, iv; format: ADME, organism-based, Macaca mulatta; design: dose 2 mg/kg, route intravenous; settings: rhesus monkey, in vivo; how it was run: as §1
Hepatocyte [15] = test: In vitro intrinsic biliary clearance in sandwich cultured rat hepatocytes measured; format: ADME, cell-based, Bile; how it was run: as §2
[16] = Oral bioavailability in dog at 10 mg/kg; format: ADME, organism-based, Canis lupus familiaris; settings: in vivo
[17] = Volume of distribution at steady state in dog at 2 mg/kg, iv; format: ADME, organism-based, Canis lupus familiaris; design: dose 2 mg/kg, route intravenous; settings: in vivo, read-out: Vdss
[18] = Half life in monkey at 2 mg/kg, iv; format: ADME, organism-based, Macaca mulatta; design: dose 2 mg/kg, route intravenous; settings: rhesus monkey, in vivo; how it was run: as §1
[19] = Metabolic clearance in rat hepatocytes measured per 10^6 cells; format: ADME, cell-based, Hepatocyte; settings: read-out: CLH
[20] = Clearance in dog at 2 mg/kg, iv; format: ADME, organism-based, Canis lupus familiaris; design: dose 2 mg/kg, route intravenous; settings: in vivo; how it was run: as §1
[21] = Cmax in dog at 10 mg/kg, po; format: ADME, organism-based, Canis lupus familiaris; design: dose 10 mg/kg, route oral; settings: in vivo; how it was run: as §1
[22] = Half life in dog at 2 mg/kg, iv; format: ADME, organism-based, Canis lupus familiaris; design: dose 2 mg/kg, route intravenous; settings: in vivo; how it was run: as §1
[23] = Plasma clearance in rat at 5 mg/kg, iv measured after 24 hrs by LC-MS analysis; format: ADME, organism-based; design: dose 5 mg/kg, route intravenous
How it was run: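 Bile duct-cannulated rats received a single iv dose of 5 mg/kg. Average plasma clearance was determined, and parent drug was quantified in bile and urine collected over 24 h.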

[24] = Drug excretion in rat bile assessed as drug recovery at 5 mg/kg, iv measured after 24 hrs by LC-MS analysis; format: ADME, organism-based; design: dose 5 mg/kg, route intravenous; settings: read-out: Drug recovery
How it was run: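 Bile duct-cannulated rats given a single iv dose of 5 mg/kg; parent drug recovered in bile and urine over 24 h.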

[25] = Drug excretion in dog feces assessed as drug recovery at 5 mg/kg, iv measured after 24 hrs by LC-MS analysis; format: ADME, organism-based, Canis lupus familiaris; design: dose 5 mg/kg, route intravenous; settings: faeces, read-out: Drug recovery
How it was run: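 Dogs given a single intravenous dose of 5 mg/kg; unchanged parent drug measured in the feces.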

Mus musculus [26] = test: Antiallergic activity in house dust mite-induced allergic airway disease BALB/c mouse model assessed as reduction in airway inflammation at 1 mg/kg, ip qd after 17 days; format: functional, organism-based; design: dose 1 mg/kg

Compound: Cc1c(-c2ccc(=O)n(CCCC(F)(F)F)c2)c2cc(F)ccc2n1CC(=O)O
- IC50 [1]: 16 nM

Compound: Cc1c(-c2cn(Cc3ccccc3)c(=O)c3ccccc23)c2cc(F)ccc2n1CC(=O)O
- IC50 [1]: 14 nM

Compound: Cc1c(Cc2ccc(=O)n(Cc3ccc(F)cc3F)c2)c2cc(F)ccc2n1CC(=O)O
- clearance [2]: 32 mL/min/kg
- IC50 [1]: 4 nM
- bioavailability [3]: 4%

Compound: Cc1c(-c2cn(CC(F)(F)F)c(=O)c3c2CCCC3)c2cc(F)ccc2n1CC(=O)O
- IC50 [1]: 1000 nM

Compound: Cc1c(-c2ccc(OCCCC(F)(F)F)nc2)c2cc(F)ccc2n1CC(=O)O
- IC50 [1]: 689 nM

Compound: Cc1c(-c2cn(CC(F)(F)F)c(=O)c3ccccc23)c2cc(F)ccc2n1CC(=O)O
- inhibition in vivo at 3 mg/kg (Mus musculus [4]): 32.8%
- clearance (Rattus norvegicus [5]): 20 mL/min/kg
- bioavailability (Rattus norvegicus [6]): 35%

Compound: Cc1c(-c2cn(CCCC(F)(F)F)c(=O)c3ccccc23)c2cc(F)ccc2n1CC(=O)O
- inhibition in vivo at 3 mg/kg (Mus musculus [4]): 30.4%
- IC50 [1]: 1 nM
- clearance (Rattus norvegicus [5]): 35 mL/min/kg
- bioavailability (Rattus norvegicus [6]): < 5%

Compound: Cc1c(Cc2ccc(=O)n(CCCC(F)(F)F)c2)c2cc(F)ccc2n1CC(=O)O
- IC50 [1]: 150 nM

Compound: Cc1c(-c2ccc(=O)n(Cc3c(F)cccc3F)c2)c2cc(F)ccc2n1CC(=O)O
- IC50 [1]: 6 nM

Compound: Cc1c(-c2ccc(=O)n(C(C)C)c2)c2ccccc2n1CC(=O)O
- IC50 [1]: 556 nM

Compound: Cc1c(-c2ccc(=O)n(Cc3c(F)cccc3F)c2)c2ccccc2n1CC(=O)O
- IC50 [1]: 21 nM

Compound: Cc1c(-c2ccc(=O)n(CC(F)(F)F)c2)c2cc(Cl)ccc2n1CC(=O)O
- IC50 [1]: 148 nM

Compound: Cc1c(Cc2ccc(=O)n(Cc3cccc(F)c3)n2)c2cc(F)ccc2n1CC(=O)O
- IC50 [1]: 8 nM

Compound: Cc1ccc2c(c1)c(-c1ccc(=O)n(CC(F)(F)F)c1)c(C)n2CC(=O)O
- IC50 [1]: 1120 nM

Compound: Cc1c(Cc2ccc(=O)n(Cc3ccc(F)cc3F)n2)c2cc(F)ccc2n1CC(=O)O
- hepatocyte CLint [7]: < 5 µL/min/1e6 cells
- Cmax [8]: 246 ng/mL
- Vd [9]: 0.4 L/kg
- CLH (Hepatocyte [10]): < 1 µL/min/µg
- hepatocyte CLint [11]: < 5 µL/min/1e6 cells
- bioavailability [12]: 12%
- CL (Rattus norvegicus [13]): 3.8 mL/min/kg
- clearance [14]: 21 mL/min/kg
- CLH (Hepatocyte [15]): < 2.6 µL/min/µg
- bioavailability [16]: 8%
- Vd [17]: 0.4 L/kg
- half-life [18]: 138 min
- hepatocyte CLint [19]: < 5 µL/min/1e6 cells
- clearance [20]: 20 mL/min/kg
- Cmax [21]: 716 ng/mL
- half-life [22]: 138 min
- clearance [23]: 14 mL/min/kg
- dose excreted at 24 h [24]: 27%
- dose excreted at 24 h [25]: > 90%

Compound: COc1ccc2c(c1)c(-c1ccc(=O)n(CC(F)(F)F)c1)c(C)n2CC(=O)O
- IC50 [1]: 2000 nM

Compound: Cc1c(Cc2ccc(=O)n(Cc3ccc(F)cc3)n2)c2cc(F)ccc2n1CC(=O)O
- IC50 [1]: 6 nM

Compound: Cc1c(-c2cn(Cc3ccccc3)c(=O)c3c2CCCC3)c2cc(F)ccc2n1CC(=O)O
- IC50 [1]: 192 nM

Compound: Cc1c(-c2ccc(=O)n(Cc3cccc(F)c3F)c2)c2cc(F)ccc2n1CC(=O)O
- IC50 [1]: 0.8 nM

Compound: Cc1c(-c2ccc(=O)n(Cc3ccccc3)c2)c2cc(F)ccc2n1CC(=O)O
- clearance [2]: 15 mL/min/kg
- bioavailability [3]: < 10%

Compound: Cc1c(-c2ccc(=O)n(C(C)C)c2)c2cc(Cl)ccc2n1CC(=O)O
- IC50 [1]: 195 nM

Compound: Cc1c(Cc2ccc(=O)n(Cc3cc(F)ccc3F)n2)c2cc(F)ccc2n1CC(=O)O
- IC50 [1]: 2 nM

Compound: Cc1c(-c2ccc(=O)n(Cc3ccc(F)cc3F)c2)c2cc(F)ccc2n1CC(=O)O
- IC50 [1]: 17 nM

Compound: Cc1c(Cc2ccc(=O)n(CC(F)(F)F)c2)c2cc(F)ccc2n1CC(=O)O
- clearance [2]: 7 mL/min/kg
- IC50 [1]: 52 nM
- bioavailability [3]: 20%

Compound: Cc1c(Cc2ccc(=O)n(CCCC(F)(F)F)n2)c2cc(F)ccc2n1CC(=O)O
- IC50 [1]: 11 nM

Compound: Cc1c(Cc2ccc(=O)n(CC(F)(F)F)n2)c2cc(F)ccc2n1CC(=O)O
- IC50 [1]: 18 nM

Compound: Cc1c(-c2ccc(=O)n(CC(F)(F)F)c2)c2cc(F)ccc2n1CC(=O)O
- IC50 [1]: 84 nM

Compound: C[C@@H]1C[C@H]2[C@@H]3CCC4=CC(=O)C=C[C@]4(C)[C@@]3(F)[C@@H](O)C[C@]2(C)[C@@]1(O)C(=O)CO
- inhibition (Mus musculus [26]): Active

Compound: Cc1c(-c2ccc(=O)n(C(C)C)c2)c2cc(F)ccc2n1CC(=O)O
- IC50 [1]: 70 nM

Compound: Cc1c(-c2cn(CC(C)(C)C)c(=O)c3ccccc23)c2cc(F)ccc2n1CC(=O)O
- inhibition in vivo at 3 mg/kg (Mus musculus [4]): 47.4%

From ChEMBL document CHEMBL3232705, “Discovery of isoquinolinone indole acetic acids as antagonists of chemoattractant receptor homologous molecule expressed on Th2 cells (CRTH2) for the treatment of allergic inflammatory diseases” (J Med Chem, 2014)
